# Activity calls are given as the source filed them. The calls are words filed in the database; no cut-off is given here.
# Columns and labels:
# MCF7 = assay: Cytotoxicity against human MCF7 cells after 72 hrs by SRB assay; assay type: functional, cell-based; settings: Homo sapiens, MCF7, 72 h; read-out: IC50
# In short: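 SRB assay. Cells plated per well (HCT116 3000; Huh7, Hep3B, HepG2, MCF-7 2000; Mahlavu, FOCUS, SNU475 1000) and grown 24 h. Compounds came from 20 mM DMSO stocks and were tested in triplicate, 40 to 2,5 (or 2,5 to 0,03) per printed range, for 72 h. Cells fixed in 10% TCA, stained with 0.4% SRB, dye dissolved in 10 mM Tris, A515 read. IC50 derived after DMSO normalization.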
# Huh-7 [1] = assay: Cytotoxicity against human HuH7 cells after 24 hrs by RTCA analysis; assay type: functional, cell-based; settings: Huh-7, 24 h
# In short: (§1)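 xCELLigence impedance real-time growth assay. Huh7 (2000) or Mahlavu (1000) cells plated, treated after 24 h at log phase with a 2-fold dilution series (4 steps) from a top concentration of 1. Cell index recorded every 10 min for 24 h, then every 30 min. Growth inhibition normalized to DMSO; IC50 taken at 24, 48, 72 h.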
# Mahlavu [2] = assay: Cytotoxicity against human Mahlavu cells after 48 hrs by RTCA analysis; assay type: functional, cell-based; in short: as §1
# Huh-7 [3] = assay: Induction of apoptosis in human HuH7 cells assessed as viable cells at 1 uM after 72 hrs by Annexin V-FITC/propidium iodide staining-based flow cytometric analysis (reference value: 97.20%); assay type: functional; settings: Huh-7, 72 h, read-out: Activity
# Mahlavu [4] = assay: Induction of apoptosis in human Mahlavu cells assessed as necrotic cells at 1 uM after 48 hrs by Annexin V-FITC/propidium iodide staining-based flow cytometric analysis (reference value: 0.07%); assay type: functional
# Mahlavu [5] = assay: Induction of apoptosis in human Mahlavu cells assessed as early apoptotic cells at 1 uM after 72 hrs by Annexin V-FITC/propidium iodide staining-based flow cytometric analysis (reference value: 0.24%); assay type: functional
# Mahlavu [6] = assay: Cell cycle arrest in human Mahlavu cells assessed as accumulation of cells at subG1 phase at 1 uM after 24 hrs by propidium iodide staining-based flow cytometric analysis (reference value: 18.3%); assay type: functional
# [7] = target: T1, Mitogen-activated protein kinase kinase kinase 5 (Homo sapiens) (UniProt Q99683); assay: Inhibition of ASK1 Ser-966 phosphorylation in human Mahlavu cells at 1 uM after 24 to 72 hrs by Western blot analysis; assay type: cell-based
# T1 sequence (whole entry): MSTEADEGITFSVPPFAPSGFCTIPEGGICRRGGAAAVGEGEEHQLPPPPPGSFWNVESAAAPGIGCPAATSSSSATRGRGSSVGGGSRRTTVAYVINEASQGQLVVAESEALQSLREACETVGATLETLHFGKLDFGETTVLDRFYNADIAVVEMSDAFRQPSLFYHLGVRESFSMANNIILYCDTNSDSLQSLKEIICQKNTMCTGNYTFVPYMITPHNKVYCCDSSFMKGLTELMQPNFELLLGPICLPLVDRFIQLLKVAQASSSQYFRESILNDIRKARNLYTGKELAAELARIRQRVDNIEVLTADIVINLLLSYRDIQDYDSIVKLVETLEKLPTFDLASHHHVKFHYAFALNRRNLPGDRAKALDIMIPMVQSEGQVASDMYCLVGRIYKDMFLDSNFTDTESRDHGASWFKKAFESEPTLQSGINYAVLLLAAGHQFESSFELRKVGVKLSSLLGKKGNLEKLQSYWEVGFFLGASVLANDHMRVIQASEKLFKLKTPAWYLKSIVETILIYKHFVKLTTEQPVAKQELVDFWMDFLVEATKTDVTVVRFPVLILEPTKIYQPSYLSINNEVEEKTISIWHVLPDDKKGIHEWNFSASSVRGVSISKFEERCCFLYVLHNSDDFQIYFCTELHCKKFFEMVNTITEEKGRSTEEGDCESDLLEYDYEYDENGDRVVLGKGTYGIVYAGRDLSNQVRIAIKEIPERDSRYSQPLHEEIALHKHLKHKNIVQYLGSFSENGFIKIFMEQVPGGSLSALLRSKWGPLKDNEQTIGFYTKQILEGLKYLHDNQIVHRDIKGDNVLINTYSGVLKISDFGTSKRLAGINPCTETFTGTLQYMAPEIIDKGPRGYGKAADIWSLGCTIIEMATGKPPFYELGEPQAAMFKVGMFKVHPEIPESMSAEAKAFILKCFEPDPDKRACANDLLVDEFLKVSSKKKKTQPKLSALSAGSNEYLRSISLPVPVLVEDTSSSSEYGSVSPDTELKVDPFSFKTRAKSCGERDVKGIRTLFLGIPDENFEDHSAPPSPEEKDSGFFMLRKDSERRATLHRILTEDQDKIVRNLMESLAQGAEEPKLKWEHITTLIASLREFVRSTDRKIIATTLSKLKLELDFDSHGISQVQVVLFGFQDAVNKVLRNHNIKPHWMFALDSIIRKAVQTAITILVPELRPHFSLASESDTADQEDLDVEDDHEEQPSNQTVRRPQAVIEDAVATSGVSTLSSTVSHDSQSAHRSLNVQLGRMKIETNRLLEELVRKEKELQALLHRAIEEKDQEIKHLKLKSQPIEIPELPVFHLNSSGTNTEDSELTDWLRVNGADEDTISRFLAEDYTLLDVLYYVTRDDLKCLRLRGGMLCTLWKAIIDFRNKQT
# Mahlavu [8] = assay: Modulation of SAPK/JNK phosphorylation at Thr183/Tye185 residues in human Mahlavu cells at 1 uM after 24 to 72 hrs by Western blot analysis; assay type: cell-based
# [9] = target: RAC-alpha serine/threonine-protein kinase (Homo sapiens) (UniProt P31749); assay: Inhibition of Akt phosphorylation in human Mahlavu cells at 1 uM after 72 hrs by Western blot analysis; assay type: cell-based
# Sequence of RAC-alpha serine/threonine-protein kinase (Homo sapiens) (P31749 whole entry): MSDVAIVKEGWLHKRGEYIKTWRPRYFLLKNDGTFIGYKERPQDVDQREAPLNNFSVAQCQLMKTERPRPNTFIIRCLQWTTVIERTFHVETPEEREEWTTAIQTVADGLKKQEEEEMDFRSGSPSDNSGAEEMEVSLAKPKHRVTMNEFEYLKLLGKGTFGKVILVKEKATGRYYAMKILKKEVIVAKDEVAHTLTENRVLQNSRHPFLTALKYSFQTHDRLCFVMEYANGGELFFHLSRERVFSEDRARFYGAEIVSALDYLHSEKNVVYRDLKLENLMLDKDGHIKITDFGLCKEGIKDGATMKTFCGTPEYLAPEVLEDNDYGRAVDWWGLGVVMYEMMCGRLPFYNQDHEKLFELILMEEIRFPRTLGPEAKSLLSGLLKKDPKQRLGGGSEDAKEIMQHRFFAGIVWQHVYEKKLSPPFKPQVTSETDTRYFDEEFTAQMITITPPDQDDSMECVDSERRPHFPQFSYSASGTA
# [10] = target: RAC-alpha serine/threonine-protein kinase (Homo sapiens) (UniProt P31749); assay: Inhibition of Akt phosphorylation in human HuH7 cells at 1 uM after 72 hrs by Western blot analysis; assay type: cell-based
# [11] = target: RAC-alpha serine/threonine-protein kinase (Homo sapiens) (UniProt P31749); assay: Inhibition of AKT phosphorylation in human Mahlavu cells at 1 uM after 24 to 72 hrs by Western blot analysis; assay type: cell-based
inhibition [7],inhibition [9],inhibition [10],inhibition [11],Structure (SMILES),IC50 (MCF7) [nM],IC50 (Huh-7 [1]) [nM],IC50 (Mahlavu [2]) [nM],viability at 1 µM (Huh-7 [3]) [%],Activity (Mahlavu [4]) [%],Activity (Mahlavu [5]) [%],Activity (Mahlavu [6]) [%],Activity (Mahlavu [8])
Active,,,,COc1ccc2c3c(c4cc(OC)c(OC)cc4c2c1)CN1CCCC[C@@H]1C3,5,1400,400,83.4,1.16,0.13,15,Active
Active,Active,Active,Active,COc1ccc2c3c(c4cc(OC)c(OC)cc4c2c1)CN1CCCCC1C3O (racemic),1,800,4,81.7,0.07,0,16.5,Active
